Assay results reported in ChEMBL document CHEMBL3352568, “Synthesis and evaluation of in vitro antimycobacterial activity of novel 1H-benzo[d]imidazole derivatives and analogues” (Eur J Med Chem, 2015).
Values after ≈ are worked out from the molar mass of the structure shown.

system: Mycobacterium tuberculosis variant bovis; test: Antimicrobial activity against Mycobacterium bovis by two-fold serial dilution method; format: functional
Summary of the method: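 Classical test-tube successive two-fold dilution in Youmans' modification of Proskauer and Beck liquid medium with 10% bovine serum. Inocula from 14-day-old cultures. Compounds dissolved in ethylene glycol (stock 10 mg/mL), diluted in medium to 0.75–100 µg/mL. Incubated at 37 °C. MIC is the lowest concentration inhibiting growth relative to a compound-free control.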

Point of comparison: Cc1ccc2[nH]c(CCCc3ccccc3)nc2c1, MIC 25 µg/mL (≈ 99.9 µM). Against it:
- Brc1ccc2[nH]c(CCC3CCCCC3)nc2c1 — 33-fold lower, 0.75 µg/mL (≈ 2.44 µM)
- Clc1cc2nc(CCCc3ccccc3)[nH]c2cc1Cl — 8.1-fold lower, 3.1 µg/mL (≈ 10.2 µM)
- Cc1ccc2[nH]c(CCC3CCCCC3)nc2c1 — 2-fold lower, 12.5 µg/mL (≈ 51.6 µM)
- Cc1cc2nc(CCC3CCCCC3)[nH]c2cc1C — 33-fold lower, 0.75 µg/mL (≈ 2.93 µM)
- Clc1ccc2[nH]c(CCC3CCCCC3)nc2c1 — 33-fold lower, 0.75 µg/mL (≈ 2.85 µM)
- Cc1cc2nc(CCCc3ccccc3)[nH]c2cc1C — 4-fold lower, 6.2 µg/mL (≈ 23.5 µM)
- Fc1ccc2[nH]c(CCC3CCCCC3)nc2c1 — 8.1-fold lower, 3.1 µg/mL (≈ 12.6 µM)
- O=[N+]([O-])c1ccc2[nH]c(CCC3CCCCC3)nc2c1 — 8.1-fold lower, 3.1 µg/mL (≈ 11.3 µM)
- Clc1cc2nc(CCCC3CCCCC3)[nH]c2cc1Cl — the same, 25 µg/mL (≈ 80.3 µM)
- Cc1ccc2[nH]c(-c3cc(-c4ccccc4)ccn3)nc2c1 — the same, 25 µg/mL (≈ 87.6 µM)
- Fc1ccc2[nH]c(CCCC3CCCCC3)nc2c1 — 4-fold lower, 6.2 µg/mL (≈ 23.8 µM)
- Clc1cc2nc(CCC3CCCCC3)[nH]c2cc1Cl — 17-fold lower, 1.5 µg/mL (≈ 5.05 µM)
